Data on 15 compounds can be found in ChEMBL document CHEMBL1130282, “Syntheses and structure-activity relationships of taxoids derived from 14 beta-hydroxy-10-deacetylbaccatin III” (J Med Chem, 1997).

Experiment [1] deals with A549. Briefly: Growth inhibition of human non-small-lung carcinoma (A549) cell line. The experiment is classed as functional, cell-based.
Experiment [2] concerns A121. Briefly: Growth inhibition of human ovarian carcinoma (A121) cell line. It is filed as functional, cell-based. The procedure, abridged:
(§1)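 Cells seeded at 400/well, attached overnight, grown in RPMI-1640 with 5% fetal bovine serum and 5% Nu Serum. Taxanes in DMSO, diluted in medium, 72 h exposure, triplicate wells. Fixed with ice-cold 50% TCA (1 h, 4 °C), stained with 0.4% sulforhodamine B, dye dissolved in 10 mM Tris (pH 10.5), OD 570 nm. IC50 from sigmoid-Emax nonlinear regression, weighted by reciprocal squared predicted effect.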

Experiment [3] deals with HT-29. Briefly: Growth inhibition of human colon carcinoma (HT-29) cell line. The experiment is classed as functional, cell-based. The procedure, abridged:
as §1

Experiment [4] deals with MCF7R. Description: Growth inhibition of human mammary carcinoma 180 fold resistant to doxorubicin (MCF-7-R) cell line. The experiment is classed as functional, cell-based.
For experiment [5], the system named is MCF7. Description: Growth inhibition of human mammary carcinoma (MCF-7) cell line. The experiment is classed as functional, cell-based. A digest of the protocol:
as §1

Experiment [6] can be described thus: Ratio of growth inhibition (IC50) of MCF7-R / MCF-7 cell lines. It is filed as functional, Homo sapiens.

As for `CC(=O)O[C@@]12COC1C[C@H](O)[C@@]1(C)C(=O)[C@H](O)C3=C(C)[C@@H](OC(=O)[C@H](O)[C@H](CC(C)C)NC(=O)OC(C)(C)C)[C@@H]4OC(=O)O[C@]4([C@@H](OC(=O)c4ccccc4)C21)C3(C)C` (stereo not given in full), the IC50 was 1.8 nM in experiment [1]; 1 nM in experiment [2]; 3.4 nM in experiment [3]; 385 nM in experiment [4]; 2.7 nM in experiment [5].
In the case of `CC(=O)O[C@@]12COC1C[C@H](O)[C@@]1(C)C(=O)[C@H](O)C3=C(C)[C@@H](OC(=O)[C@H](O)[C@@H](NC(=O)OC(C)(C)C)c4ccccc4)[C@@H]4OC(=O)O[C@]4([C@@H](OC(=O)c4ccccc4)C21)C3(C)C` (stereo not given in full), the IC50 in experiment [1] stood at 2.1 nM; in experiment [2], 6.2 nM; in experiment [3], 1.8 nM; in experiment [4], 543 nM; in experiment [5] it was 1.8 nM. For the same compound, the Ratio in experiment [6] amounted to 302.
In the case of `CC(=O)O[C@@]12CO[C@@H]1C[C@H](O)[C@@]1(C)C(=O)[C@H](O)C3=C(C)[C@@H](OC(=O)[C@H](O)[C@@H](NC(=O)OC(C)(C)C)c4ccccc4)[C@H](O)[C@@](O)([C@@H](OC(=O)c4ccccc4)C12)C3(C)C` (stereo not given in full), in experiment [4], the IC50 was > 1000 nM.
For `CC(=O)O[C@@]12COC1C[C@H](O)[C@@]1(C)C(=O)[C@H](O)C3=C(C)[C@@H](OC(=O)[C@H](O)[C@H](CC(C)(C)C)NC(=O)OC(C)(C)C)[C@@H]4OC(=O)O[C@]4([C@@H](OC(=O)c4ccccc4)C21)C3(C)C` (stereo not given in full), the IC50 was 51 nM in experiment [1]; 106 nM in experiment [2]; 52 nM in experiment [3]; > 1000 nM in experiment [4]; 48 nM in experiment [5].
In the case of `C/C=C/C(=O)O[C@H]1C(=O)[C@@]2(C)C([C@H](OC(=O)c3ccccc3)[C@]34OC(=O)O[C@H]3[C@H](OC(=O)[C@H](O)[C@H](C=C(C)C)NC(=O)OC(C)(C)C)C(C)=C1C4(C)C)[C@]1(OC(C)=O)COC1C[C@@H]2O` (stereo not given in full), the IC50 worked out at 0.5 nM in experiment [1]; 0.8 nM in experiment [2]; 1.5 nM in experiment [3]; 17 nM in experiment [4]; 0.4 nM in experiment [5]. Also, the Ratio in experiment [6] amounted to 43.
Take `CCCCCC(=O)N[C@@H](c1ccccc1)[C@@H](O)C(=O)O[C@@H]1C(C)=C2[C@@H](O)C(=O)[C@@]3(C)C([C@H](OC(=O)c4ccccc4)[C@@]4(OC(=O)O[C@@H]14)C2(C)C)[C@]1(OC(C)=O)COC1C[C@@H]3O` (stereo not given in full): the IC50 in experiment [1] was 389 nM; in experiment [2] it was 330 nM; in experiment [3], 157 nM; in experiment [4], > 1000 nM; in experiment [5] it was 13 nM.
For `CC(=O)O[C@@]12COC1C[C@H](O)[C@@]1(C)C(=O)[C@H](OC(=O)N(C)C)C3=C(C)[C@@H](OC(=O)[C@H](O)[C@H](C=C(C)C)NC(=O)OC(C)(C)C)[C@@H]4OC(=O)O[C@]4([C@@H](OC(=O)c4ccccc4)C21)C3(C)C` (stereo not given in full), the IC50 amounted to 0.6 nM in experiment [1]; 0.7 nM in experiment [2]; 1.2 nM in experiment [3]; 33 nM in experiment [4]; 0.4 nM in experiment [5]. Also, the Ratio in experiment [6] stood at 83.
Consider `CCCCCC(=O)N[C@@H](C=C(C)C)[C@@H](O)C(=O)O[C@@H]1C(C)=C2[C@@H](OC(=O)C3CC3)C(=O)[C@@]3(C)C([C@H](OC(=O)c4ccccc4)[C@@]4(OC(=O)O[C@@H]14)C2(C)C)[C@]1(OC(C)=O)COC1C[C@@H]3O` (stereo not given in full), for which the IC50 in experiment [1] worked out at 18 nM; in experiment [2], 12 nM; in experiment [3] it was 16 nM; in experiment [4], 321 nM; in experiment [5], 3.2 nM. Moreover, the Ratio in experiment [6] was determined as 100.
Consider `CCCCCC(=O)N[C@@H](C=C(C)C)[C@@H](O)C(=O)O[C@@H]1C(C)=C2[C@@H](OC(=O)N(C)C)C(=O)[C@@]3(C)C([C@H](OC(=O)c4ccccc4)[C@@]4(OC(=O)O[C@@H]14)C2(C)C)[C@]1(OC(C)=O)COC1C[C@@H]3O` (stereo not given in full), for which the IC50 in experiment [1] was 5.5 nM; in experiment [2], 4.8 nM; in experiment [3] it was 5.1 nM; in experiment [4], 295 nM; in experiment [5] it was 1.7 nM.
For the compound `CC(=O)O[C@@]12COC1C[C@H](O)[C@@]1(C)C(=O)[C@H](O)C3=C(C)[C@@H](OC(=O)[C@H](O)[C@@H](NC(=O)c4ccccc4)c4ccccc4)[C@@H]4OC(=O)O[C@]4([C@@H](OC(=O)c4ccccc4)C21)C3(C)C` (stereo not given in full), the IC50 in experiment [1] is 33 nM; in experiment [2] it was 105 nM; in experiment [3] it was 24 nM; in experiment [4], > 1000 nM; in experiment [5] it was 11 nM.
As to `C/C=C/C(=O)O[C@H]1C(=O)[C@@]2(C)C([C@H](OC(=O)c3ccccc3)[C@]34OC(=O)O[C@H]3[C@H](OC(=O)[C@H](O)[C@H](C=C(C)C)NC(=O)CCCCC)C(C)=C1C4(C)C)[C@]1(OC(C)=O)COC1C[C@@H]2O` (stereo not given in full), the IC50 turned out to be 25 nM in experiment [1]; 17 nM in experiment [2]; 28 nM in experiment [3]; 137 nM in experiment [4]; 2.1 nM in experiment [5]. In addition, the Ratio in experiment [6] came to 65.
For `CCC[C@H](NC(=O)OC(C)(C)C)[C@@H](O)C(=O)O[C@@H]1C(C)=C2[C@@H](OC(C)=O)C(=O)[C@@]3(C)C([C@H](OC(=O)c4ccccc4)[C@@]4(OC(=O)O[C@@H]14)C2(C)C)[C@]1(OC(C)=O)COC1C[C@@H]3O` (stereo not given in full), the IC50 is 4.7 nM in experiment [1]; 2.3 nM in experiment [2]; 4.8 nM in experiment [3]; 201 nM in experiment [4]; 4.6 nM in experiment [5]. Also, the Ratio in experiment [6] is on record as 44.
With `CC(=O)O[C@H]1C(=O)[C@@]2(C)C([C@H](OC(=O)c3ccccc3)[C@]34OC(=O)O[C@H]3[C@H](OC(=O)[C@H](O)[C@@H](NC(=O)OC(C)(C)C)c3ccco3)C(C)=C1C4(C)C)[C@]1(OC(C)=O)COC1C[C@@H]2O` (stereo not given in full), the IC50 in experiment [1] came to 0.5 nM; in experiment [2], 0.4 nM; in experiment [3] it was 0.6 nM; in experiment [4], 49 nM; in experiment [5] it was 0.5 nM. In addition, in experiment [6], the Ratio worked out at 96.
For `CC(=O)O[C@@]12COC1C[C@H](O)[C@@]1(C)C(=O)[C@H](O)C3=C(C)[C@@H](OC(=O)[C@H](O)[C@@H](NC(=O)OC(C)(C)C)c4ccco4)[C@@H]4OC(=O)O[C@]4([C@@H](OC(=O)c4ccccc4)C21)C3(C)C` (stereo not given in full), the IC50 in experiment [1] is 0.5 nM; in experiment [2] it was 0.4 nM; in experiment [3] it was 0.6 nM; in experiment [4], 135 nM; in experiment [5], 0.5 nM. Moreover, the Ratio in experiment [6] is 270.
Take `CCC[C@H](NC(=O)OC(C)(C)C)[C@@H](O)C(=O)O[C@@H]1C(C)=C2[C@@H](O)C(=O)[C@@]3(C)C([C@H](OC(=O)c4ccccc4)[C@@]4(OC(=O)O[C@@H]14)C2(C)C)[C@]1(OC(C)=O)COC1C[C@@H]3O` (stereo not given in full): the IC50 worked out at 4.4 nM in experiment [1]; 2.1 nM in experiment [2]; 3.8 nM in experiment [3]; 265 nM in experiment [4]; 4.2 nM in experiment [5]. For the same compound, the Ratio in experiment [6] turned out to be 92.

Usually IC50 stands for the concentration at which inhibition is half-maximal.
